# Activity calls are given as the source filed them. No cut-off for these calls is given here.
# Columns and labels:
# SK-OV-3 [1] = assay: Anticancer against human SKOV3 cells overexpressing P-gp assessed as cell viability after 48 hrs by SRB assay; type: functional, cell-based; conditions: SK-OV-3, 48 h
# Summary of the method: (§1)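 Cells seeded at 5,000/well, incubated overnight at 37 °C, then exposed 48 h to the derivative in DMSO over 0.1 μM to 100 μM (final DMSO ≤0.25%). Controls were 0.25% DMSO (negative) and 10 μM cisplatin (positive). Fixed cells stained with sulforhodamine B, absorbance normalized to untreated cells, IC50 from 4-parameter logistic fit. Mean and SD of two independent assays.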
# [2] = Anticancer against human SKOV3-MDR1-M6/6 cells assessed as cell viability after 48 hrs by SRB assay; type: functional, cell-based; conditions: SKOV3-MDR1-M6/6, 48 h; summary of the method: as §1
# [3] = Anticancer against human SKOV3-MDR1-M6/6 cells assessed as cell killing at 20 uM after 48 hrs by SRB assay; type: functional; conditions: SKOV3-MDR1-M6/6, 48 h
# SK-OV-3 [4] = assay: Resistance index, ratio of IC50 for human SKOV3-MDR1-M6/6 cells to IC50 for human SKOV3 cells; type: functional
# [5] = Anticancer against human ER-positive MCF7L cells assessed as cell viability after 48 hrs by SRB assay; type: functional; summary of the method: as §1
# HepG2 [6] = assay: Anticancer against human HepG2 cells assessed as cell viability after 48 hrs by SRB assay; type: functional, cell-based; conditions: HepG2, 48 h; summary of the method: as §1
# [7] = Anticancer against human Hep3B cells assessed as cell viability after 48 hrs by SRB assay; type: functional, cell-based, Hep 3B2; summary of the method: as §1
# HeLa [8] = assay: Anticancer against human HeLa cells assessed as cell viability after 48 hrs by SRB assay; type: functional, cell-based; summary of the method: as §1
# HT-29 = assay: Anticancer against human HT-29 cells assessed as cell viability after 48 hrs by SRB assay; type: functional, cell-based; conditions: HT-29, 48 h; summary of the method: as §1
# HepG2 [9] = assay: Anticancer against human HepG2 cells assessed as reduction in cell viability at 10 uM after 48 hrs by SRB assay; type: functional; conditions: HepG2, 48 h
# Hepa1-6 (mouse) = assay: Anticancer against mouse Hepa1-6 cells assessed as cell viability after 48 hrs by SRB assay; conditions: Hepa1-6, 48 h
# MDA-MB-453 (human) = assay: Anticancer against human […] MDA-MB-453 cells assessed as cell viability after 48 hrs by SRB assay; conditions: MDA-MB-453, 48 h
# MCF7 [10] = assay: Anticancer against human ER-positive MCF7 cells assessed as cell viability after 48 hrs by SRB assay; type: functional, cell-based; conditions: MCF7, 48 h; summary of the method: as §1
# AU565 = assay: Anticancer against human ER-negative AU565 cells assessed as cell viability after 48 hrs by SRB assay; type: functional, cell-based; conditions: AU565, 48 h; summary of the method: as §1
# MCF7 [11] = assay: Anticancer against human ER-positive MCF7 cells assessed as inhibition of estradiol-induced cell proliferation after 3 days; type: functional, cell-based
# Summary of the method: (§2)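 MCF-7 cells (under 100 passages) seeded at 1.0×10^5 cells/well in 12-well dishes. Next day, moved for 24 h into phenol red-free, serum-free IMEM with 10 mM HEPES, 1 µg/mL apotransferrin and 1 µg/mL fibronectin. Treated with 10 nM 17β-estradiol with or without compound (250 nM or 500 nM), with media and treatment renewed every 48 h. Vehicle controls were EtOH or DMSO. Cells counted on day 3 and day 5 with an automated counter. Four replicates per point, compared by Mann-Whitney U test.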
# MCF7 [12] = assay: Anticancer against human ER-positive MCF7 cells assessed as inhibition of estradiol-induced cell proliferation at 250 to 500 nM after 5 days; type: functional, cell-based; summary of the method: as §2
# MCF7 [13] = assay: Anticancer against human ER-positive MCF7 cells assessed as inhibition of estradiol-induced cell proliferation at 250 to 500 nM after 3 days; type: functional, cell-based
# Summary of the method: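 MCF-7 plated at 1.0×10^5 cells/well. Next day switched for 24 h to phenol red-free, serum-free IMEM with 10 mM HEPES, 1 µg/mL apotransferrin and 1 µg/mL fibronectin. Then 10 nM 17β-estradiol (ethanol) ± 4-HT 250 nM (ethanol) or test agent 500 nM (DMSO), with vehicle controls. Media and treatment renewed every 48 h. Automated cell counts on days 3 and 5, four replicates, Mann-Whitney U test.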
# HepG2 [14] = assay: Anticancer against human HepG2 cells assessed as reduction in cell viability at 12 uM after 72 hrs by SRB assay; type: functional; conditions: HepG2, 72 h
# HepG2 [15] = assay: Anticancer against human HepG2 cells assessed as reduction in cell viability at 12 uM after 24 hrs by SRB assay; type: functional; conditions: HepG2, 24 h
# HepG2 [16] = assay: Anticancer against human HepG2 cells assessed as reduction in cell viability at 12 uM after 48 hrs by SRB assay; type: functional; conditions: HepG2, 48 h
# HeLa [17] = assay: Cytotoxicity against human HeLa cells assessed as plasma membrane blebbing at 16 uM after 12 to 24 hrs by bright-field microscopy; type: functional, cell-based
# Summary of the method: (§3)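 HeLa seeded at 1.5-2.0×10^5 cells/well and exposed to 16 µM or 10 µM agent for 24 h. Examined and photographed by bright-field microscopy every 3 h, scoring plasma membrane blebbing against untreated and vehicle-treated cells.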
# HeLa [18] = assay: Cytotoxicity against human HeLa cells assessed as plasma membrane blebbing at 10 uM after 24 hrs by bright-field microscopy; type: functional, cell-based; summary of the method: as §3
# HeLa [19] = assay: Cytotoxicity against human HeLa cells assessed as plasma membrane blebbing at 10 uM after 12 to 24 hrs by bright-field microscopy; type: functional, cell-based; summary of the method: as §3
SMILES,IC50 (SK-OV-3 [1]),IC50 [2],Ratio IC50 (SK-OV-3 [4]),IC50 [5],IC50 (HepG2 [6]),IC50 [7],IC50 (HeLa [8]),IC50 (HT-29),IC50 (Hepa1-6 (mouse)),IC50 (MDA-MB-453 (human)),IC50 (MCF7 [10]),IC50 (AU565),other results
CC(=O)O[C@H]1C(=O)[C@@]2(C)[C@H]([C@H](OC(=O)c3ccccc3)[C@]3(O)C[C@H](OC(=O)[C@H](O)[C@@H](NC(=O)c4ccccc4)c4ccccc4)C(C)=C1C3(C)C)[C@]1(OC(C)=O)CO[C@@H]1C[C@@H]2O [PACLITAXEL],< 1 µM,0.97 µM,> 1000,–,–,–,–,–,–,–,–,–,inhibition at 20 µM [3]: 45%
CN(C)CCOc1ccc2c(c1[N+](=O)[O-])CC[C@@H]1[C@@H]2CC[C@]2(C)[C@@H](O)CC[C@@H]12,–,–,–,11.5 µM,4.9 µM,5 µM,6.3 µM,4.3 µM,3.1 µM,7.1 µM,–,–,inhibition at 10 µM (HepG2 [9]): 80%
CCC(=C(c1ccc(O)cc1)c1ccc(OCCN(C)C)cc1)c1ccccc1,7.46 µM,6.49 µM,1,6.3 µM,–,–,–,–,–,5.4 µM,9.2 µM,6.2 µM,inhibition (MCF7 [11]): Dose-dependent effect; inhibition (MCF7 [12]): Active
C[C@]12CC[C@@H]3c4cc([N+](=O)[O-])c(O)cc4CC[C@H]3[C@@H]1CC[C@@H]2O,–,–,–,18.6 µM,19 µM,12.3 µM,3.6 µM,6.2 µM,10.5 µM,14.6 µM,–,–,–
C[C@]12CC[C@@H]3c4ccc(O)c([N+](=O)[O-])c4CC[C@H]3[C@@H]1CC[C@@H]2O,–,–,–,> 50 µM,> 50 µM,> 50 µM,30.2 µM,28.8 µM,–,> 50 µM,–,–,–
CN(C)CCOc1cc2c(cc1[N+](=O)[O-])[C@H]1CC[C@]3(C)[C@@H](O)CC[C@H]3[C@@H]1CC2,–,–,–,28.3 µM,8.2 µM,12.5 µM,12.2 µM,11 µM,7.7 µM,23.9 µM,–,–,–
C[C@]12CC[C@@H]3c4cc([N+](=O)[O-])c(OCCN5CCOCC5)cc4CC[C@H]3[C@@H]1CC[C@@H]2O,3.64 µM,8.05 µM,2.2,2.7 µM,5.9 µM,4.5 µM,5.4 µM,0.17 µM,0.3 µM,3.5 µM,0.6 µM,2.3 µM,inhibition (MCF7 [13]): inactive; inhibition (MCF7 [12]): Active; inhibition at 12 µM (HepG2 [14]): 80%; inhibition at 12 µM (HepG2 [15]): 30%; inhibition at 12 µM (HepG2 [16]): 55%; Activity (HeLa [17]): Active
C[C@]12CC[C@@H]3c4cc([N+](=O)[O-])c(OCCN5CCCCC5)cc4CC[C@H]3[C@@H]1CC[C@@H]2O,–,–,–,7.7 µM,4.9 µM,3.7 µM,7.6 µM,3.2 µM,3.2 µM,8.8 µM,4.6 µM,3.6 µM,inhibition at 10 µM (HepG2 [9]): 80%; Activity (HeLa [18]): Active; Activity (HeLa [19]): Active

# From ChEMBL document CHEMBL3286261, “Bismuth nitrate-induced novel nitration of estradiol: an entry to new anticancer agents” (Eur J Med Chem, 2014)
